Structures are written as SMILES. pIC50: −log10 of the molar value. Calls of active or inactive are those of the source. The calls are words filed in the database; no cut-off is given here.

Data set [1] in a line: Lipophilicity, log D of the compound. In kind it is physicochemical. The conditions noted are these: octanol/water.
The subject of another data set is HBL-100. In words: Antiproliferative activity against human HBL100 after 72 hrs by MTT assay. The conditions noted are these: HBL-100, 72 h. In kind it is functional, cell-based. In general terms: Formazan colour is commonly taken as a measure of viable cells.
For data set [2], the species on record is Ovis aries. In words: Inhibition of sheep tubulin assembly assessed as half inhibitory molar ratio of compound to tubulin by DAPI fluorometric assay. The arrangement: unit not given here. Summed up:
(§1)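 Lamb brain tubulin (ammonium sulfate fractionation, ion-exchange chromatography; quantified at 275 nm) was polymerized at 37 °C, started by warming, with DAPI in 20 mM sodium phosphate, 1 mM EGTA, 10 mM MgCl2, 3.4 M glycerol, pH 6.5, with DMSO under 1%. DAPI fluorescence was followed over time, and % inhibition was plotted against the ligand:tubulin molar ratio. Run in triplicate.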

Data set [3] is filed under the species Ovis aries. In words: Inhibition of sheep tubulin polymerization at 1 to 30 uM by DAPI fluorometric assay. Summed up: as §1

The term logD denotes the decadic logarithm of the distribution of all forms, ionised or not, between an organic phase and buffer at a given pH. The pIC50 is −log10 of the IC50, conventionally taken in molar units. Take `COc1ccc(CNc2nc(NCCOC(=O)CCc3cn(CCC(=O)N[C@H]4CCc5cc(OC)c(OC)c(OC)c5-c5ccc(OC)c(=O)cc54)nn3)nc(NCc3ccc(OC)cc3)n2)cc1`: the logD in data set [1] came out at 4.815. Further, the negative-log IC50 (pIC50) in the data set on HBL-100 was 5.59. Further, the INH in the data set listed under Ovis aries [2] was determined as 0.48.
In the data set with HBL-100, `COc1ccc(CNc2nc(NCCO)nc(NCc3ccc(OC)cc3)n2)cc1` showed a pIC50 of 5.50. For the same compound, the INH in the data set filed under Ovis aries [2] came out at 0.34.
Consider `COc1ccc(CNc2nc(NCCOC(=O)CCCCc3cn(CCC(=O)N[C@H]4CCc5cc(OC)c(OC)c(OC)c5-c5ccc(OC)c(=O)cc54)nn3)nc(NCc3ccc(OC)cc3)n2)cc1`, for which the logD in data set [1] was found to be 5.591. Also, the pIC50 with HBL-100 is 5.79. The INH in the data set listed under Ovis aries [2] was 0.41.
For `COc1ccc(CNc2nc(NCCOC(=O)CCCc3cn(CCCCCC(=O)N[C@H]4CCc5cc(OC)c(OC)c(OC)c5-c5ccc(OC)c(=O)cc54)nn3)nc(NCc3ccc(OC)cc3)n2)cc1` the same measures were 6.367, 5.73 and 0.48.
For `COc1ccc(CNc2nc(NCc3ccc(OC)cc3)nc(NCc3cn(CCCCCCCCCC(=O)N[C@H]4CCc5cc(OC)c(OC)c(OC)c5-c5ccc(OC)c(=O)cc54)nn3)n2)cc1` the same measures were 8.465, 6.16 and 0.99.
`COc1ccc(CNc2nc(NCCOC(=O)CCCCCCCCc3cn(CCC(=O)N[C@H]4CCc5cc(OC)c(OC)c(OC)c5-c5ccc(OC)c(=O)cc54)nn3)nc(NCc3ccc(OC)cc3)n2)cc1`: the inhibition result in the data set listed under Ovis aries [3] is “Active”. The compound also came in with a logD in data set [1] of 7.612. The compound further had a pIC50 in the data set with HBL-100 of 6.16. The INH in the data set listed under Ovis aries [2] came out at 0.71.
Turning to `COc1ccc(CNc2nc(NCCOC(=O)COCCOCCOCCOCCOCCOCCOCCOCCOCCOCCOCC(=O)N[C@H]3CCc4cc(OC)c(OC)c(OC)c4-c4ccc(OC)c(=O)cc43)nc(NCc3ccc(OC)cc3)n2)cc1`, the logD in data set [1] is listed as 2.568. The compound further gave a pIC50 in the data set with HBL-100 of 5.53. Also, the INH in the data set listed under Ovis aries [2] was found to be 3.44.
As for `COc1ccc(CNc2nc(NCCOC(=O)CCCc3cn(CCCCCCCCCC(=O)N[C@H]4CCc5cc(OC)c(OC)c(OC)c5-c5ccc(OC)c(=O)cc54)nn3)nc(NCc3ccc(OC)cc3)n2)cc1`, the log distribution coefficient (logD) in data set [1] is given as 8.738. Besides, the pIC50 with HBL-100 is 6.00. The INH in the data set filed under Ovis aries [2] was determined as 3.4.
On the same counts, the results for `COc1ccc(CNc2nc(NCCOC(=O)CCCCCCCCCCCCCCCc3cn(CCCCCC(=O)N[C@H]4CCc5cc(OC)c(OC)c(OC)c5-c5ccc(OC)c(=O)cc54)nn3)nc(NCc3ccc(OC)cc3)n2)cc1` are 9.814, 6.22 and 2.75.

Values taken from ChEMBL document CHEMBL2046388, “Synthesis and biological evaluation of novel anticancer bivalent colchicine-tubulizine hybrids” (Bioorg Med Chem, 2012).
